Reference: ChEMBL document CHEMBL1156777, “Synthesis and antiprotozoal activity of cationic 1,4-diphenyl-1H-1,2,3-triazoles” (J Med Chem, 2010)

How the values were obtained:
[1] = system: Trypanosoma brucei rhodesiense; test: Antitrypanosomal activity against Trypanosoma brucei rhodesiense STIB900 infected in NMRI mouse assessed as mean parasitemia relaps day at 5 mg/kg, ip; assay type: functional; details: route intraperitoneal
Summary of the method: (§1)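 Female NMRI mice infected ip with 2 × 10⁴ STIB900 bloodstream forms. Groups of four dosed ip daily on days 3–6 postinfection; compounds in DMSO diluted with water to 10% final DMSO. Untreated infected controls. Tail-blood parasitaemia checked on days 7 and 10, twice weekly to day 30, then weekly to day 60. Relapse day recorded for mean relapse day; cure means parasite-free survival to day 60.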

[2] = system: Trypanosoma brucei rhodesiense; test: Antitrypanosomal activity against Trypanosoma brucei rhodesiense STIB900 infected in NMRI mouse assessed as mean parasitemia relaps day at 20 mg/kg, ip; assay type: functional; details: route intraperitoneal
Summary of the method: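 Female NMRI mice were infected ip with 2 × 10⁴ STIB900 bloodstream forms, in groups of four. Compound in 10% DMSO/distilled water was given ip at 5 mg/kg daily on days 3–6 postinfection, with untreated infected controls. Tail-blood parasitaemia was checked on days 7 and 10, then twice weekly to day 30 and weekly to day 60. Relapse day was recorded for mean relapse day.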

[3] = system: Trypanosoma brucei rhodesiense; test: Antitrypanosomal activity against Trypanosoma brucei rhodesiense STIB900 infected in NMRI mouse assessed as mean parasitemia relaps day at 10 mg/kg, ip; assay type: functional; details: route intraperitoneal
Summary of the method: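 Single-dose ip regimen at 10 mg/kg in female NMRI mice infected ip with 2 × 10⁴ STIB900 bloodstream forms, four mice per group. Dosing solution was DMSO diluted with water to 10% final DMSO. Tail-blood parasitaemia followed to day 60 postinfection, with relapse day recorded; untreated infected controls.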

Mus musculus [4] = test: Toxicity in NMRI mouse infected with Trypanosoma brucei rhodesiense STIB900 assessed as survival at 0.5 mg/kg, ip after administered for 4 consecutive days from day 3 postinfection measured after 7 to 30 days; assay type: organism-based; design: dose 0.5 mg/kg, route intraperitoneal; details: in vivo; summary of the method: as §1
[5] = Selectivity index, ratio of IC50 for rat L6 cells to IC50 for Trypanosoma brucei rhodesiense STIB900; assay type: toxicity, cell-based; details: read-out: Ratio IC50
Summary of the method: (§2)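 Each index is L6 IC50 divided by parasite IC50. L6 values are from the 70 h resazurin assay. T. b. rhodesiense STIB900 values are from the 70 h resazurin assay. P. falciparum K1 values are from erythrocytic-stage [³H]-hypoxanthine incorporation: 48 h drug exposure, then 24 h with label. L. donovani values are from the 72 h axenic amastigote CellTiter assay.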

[6] = system: Trypanosoma brucei rhodesiense; test: Antitrypanosomal activity against Trypanosoma brucei rhodesiense STIB900 after 70 hrs by alamar blue assay; assay type: functional, organism-based; details: STIB900, 70 h
[7] = Selectivity index, ratio of IC50 for rat L6 cells to IC50 for Leishmania donovani MHOM/SD/62/1S-CL2D; assay type: toxicity, cell-based; details: read-out: Ratio IC50; summary of the method: as §2
[8] = system: Trypanosoma brucei rhodesiense; test: Antitrypanosomal activity against Trypanosoma brucei rhodesiense STIB900 infected in NMRI mouse assessed as mean parasitemia relaps day at 0.5 mg/kg, ip; assay type: functional; details: route intraperitoneal; summary of the method: as §1
Mus musculus [9] = test: Toxicity in NMRI mouse infected with Trypanosoma brucei rhodesiense STIB900 assessed as survival at 1 mg/kg, ip after administered for 4 consecutive days from day 3 postinfection measured after 7 to 30 days; assay type: organism-based; design: dose 1 mg/kg, route intraperitoneal; details: in vivo; summary of the method: as §1
[10] = Selectivity index, ratio of IC50 for rat L6 cells to IC50 for Plasmodium falciparum K1; assay type: toxicity, cell-based; details: read-out: Ratio IC50; summary of the method: as §2
Mus musculus [11] = test: Toxicity in NMRI mouse infected with Trypanosoma brucei rhodesiense STIB900 assessed as survival at 5 mg/kg, ip after administered for 4 consecutive days from day 3 postinfection measured after 7 to 30 days; assay type: organism-based; design: dose 5 mg/kg, route intraperitoneal; details: in vivo; summary of the method: as §1
L6 = test: Cytotoxicity against rat L6 cells after 70 hrs by alamar blue assay; assay type: cell-based; details: L6, 70 h
Summary of the method: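 Cells were exposed to serial dilutions for 70 h at 37 °C, 5% CO₂, then given resazurin for 2–3 h. IC50 came from sigmoidal curves; two independent runs in duplicate. Top concentration was 90 μg/mL, converted to μM by molecular weight.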

Leishmania donovani = test: Antileishmanial activity against Leishmania donovani MHOM/SD/62/1S-CL2D; assay type: functional, organism-based
Summary of the method: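 Axenic amastigotes (MHOM/SD/62/1S-CL2_D) adapted from promastigotes and grown in amastigote medium at 37 °C. 6 × 10⁴ parasites per well were exposed to 2-fold serial dilutions for 72 h at 37 °C in humidified 5% CO₂. Growth was read with tetrazolium CellTiter reagent as absorbance at 490 nm. IC50 came from a four-parameter dose–response fit; duplicate determinations were averaged.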

Plasmodium falciparum = test: Antiplasmodial activity against chloroquine-resistant Plasmodium falciparum K1 infected in human erythrocytes after 48 hrs assessed as [3H]hypoxanthine incorporation by liquid scintillation counting; assay type: functional, organism-based

SMILES: N=C(N)c1ccc(OCCCCCOc2ccc(C(=N)N)cc2)cc1 [PENTAMIDINE]
- Activity [1]: 20 days
- Activity [2]: 26 days

SMILES: Cl.Cl.N=C(N)c1ccc(-c2cn(-c3ccc(C(=N)N)cc3)nn2)cc1
- Activity [3]: 27 days
- Activity (Mus musculus [4]): Toxic
- selectivity ratio [5]: 2020
- IC50 [6]: 0.004 µM
- selectivity ratio [7]: < 1
- Activity [8]: 25.5 days
- Activity (Mus musculus [9]): Non-toxic
- selectivity ratio [10]: 4050
- Activity (Mus musculus [11]): Non-toxic
- IC50 (L6): 8.1 µM
- IC50 (Leishmania donovani): 9.1 µM
- IC50 (Plasmodium falciparum): 0.002 µM
